Tests used:
[1] = Solubility under the NF-κB reporter assay conditions; type: physicochemical; conditions: 50 µM screen
[2] = test system: IκBα; conditions: 16 µM; cited from earlier work
[3] = test system: p65; test: Western blot of p65 in nuclear lysate of NF-κB-induced CCRF-CEM cells; type: cell-based, human
Procedure, shortened: (§1)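 Cells were dosed with test compound at 100 μM or 25 μM, or with DMSO vehicle, and the NF-κB pathway was then induced with TNF-α. Controls were noninduced and TNF-α-induced cells, both given vehicle.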

[4] = NMR-based thiol reactivity assay with cysteamine; conditions: two molar equivalents of cysteamine, DMSO-d6/D2O PBS, 1H NMR
[5] = test system: p65; test: Western blot of p65 in nuclear lysate of NF-κB-induced DU-145 cells; type: cell-based, human
Procedure, shortened: as §1

[6] = test system: IL-8; test: Secreted IL-8 protein by ELISA in TNF-α-induced DU-145 cells; type: cell-based, human
Procedure, shortened: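 DU-145 cells dosed with DMSO vehicle or test compound (100 μM and 33 μM), followed by TNF-α induction of the NF-κB pathway. Non-induced and induced vehicle controls were included. Secreted IL-8 protein in the cell medium was quantified by ELISA.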

[7] = test system: DU-145; test: Cellular cytotoxicity by Alamar Blue staining, DU-145; type: cell-based, human; conditions: for IC50 against DU-145 relative to reported IC50 of cryptocaryone: fold higher than cryptocaryone
[8] = test system: IL-8 mRNA; test: Semi-quantitative RT-PCR of IL-8 mRNA in TNF-α-induced DU-145 cells; type: cell-based, human; conditions: 33 µM, lowest concentration tested
Procedure, shortened: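 DU-145 cells given DMSO vehicle or test compound (100 μM and 33 μM), then induced with TNF-α, alongside non-induced and induced controls. IL-8 mRNA was assessed by semiquantitative (traditional) RT-PCR, with GAPDH mRNA amplified as the reference transcript.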

[9] = test system: NF-κB; test: NF-κB luciferase reporter assay in A549 cells induced with TNF-α; type: cell-based, human
Procedure, shortened: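 A549 lung cancer cells carrying a stably transfected luciferase reporter behind six consensus NF-κB binding-site repeats. Cells induced with TNF-α and treated with test compound at 100, 50 and 10 μM (preliminary screen at 50 μM). Non-induced and TNF-α-induced wells serve as controls. Read-out is luciferase signal. Cell viability was checked in parallel under identical conditions.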

[10] = test system: CCRF-CEM; test: Cellular cytotoxicity by Alamar Blue staining, CCRF-CEM; type: cell-based, human; conditions: 48-hr cytotoxicity assay, mean ± SD
[11] = test system: RWPE-1; test: Cellular cytotoxicity by Alamar Blue staining, RWPE-1; type: cell-based, human; conditions: mean ± SD
[12] = test system: Vero; test: Cellular cytotoxicity by Alamar Blue staining, Vero; type: cell-based, African green monkey; conditions: mean ± SD

In the case of CO[C@@]12C=C(Br)C(=O)C[C@@H]1/C(=C(/OC(C)=O)c1ccccc1)CC2 (racemic) [Compound 4], the “solubility under the assay conditions” value [1] is reported as “poorly soluble under the assay conditions”.

In the case of O=C1C[C@@H]2/C(=C(O)\C=C\c3ccccc3)C(=O)C=C[C@@H]2O1 [cryptocaryone], the “inhibition of IκBα degradation (in words)” value [2] is listed as “inhibit the degradation of IκBα”.

With CC(=O)O/C(=C1\CO[C@]2(C)C=CC(=O)C[C@H]12)c1ccccc1 (racemic) [Compound 10] the “inhibition of nuclear translocation of p65” value (shortened to “inhibition … of p65”) ([3]; 25 µM) was “Partial inhibition of p65 nuclear translocation”, the “inhibition … of p65” value ([3]; 100 µM) was “completely inhibited nuclear translocation of p65” and the “time to disappearance of vinyl proton doublets after cysteamine addition” value [4] was ≤ 5 min. For the same molecule, the “inhibition … of p65” value ([5]; 25 µM) was “Partial inhibition of p65 nuclear translocation”, the “inhibition … of p65” value ([5]; 100 µM) was “completely inhibited nuclear translocation of p65” and the “secreted IL-8 levels” value ([6]; 33 µM) was 3,480 pg/mL. The “IC50 against DU-145 relative to reported IC50 of cryptocaryone” value [7] was “approximately 15 fold”.

With CC(=O)O/C(C)=C1\CO[C@]2(c3ccccc3)C=CC(=O)C[C@H]12 (racemic) [Compound 11] the “inhibition … of p65” value ([3]; 25 µM) was “Partial inhibition of p65 nuclear translocation”, the “inhibition … of p65” value ([3]; 100 µM) was “completely inhibited nuclear translocation of p65” and the “IL-8 mRNA production (in words)” value [8] was “visibly lower levels than that of 10”. The “inhibition … of p65” value ([5]; 25 µM) was “Partial inhibition of p65 nuclear translocation”, the “inhibition … of p65” value ([5]; 100 µM) was “completely inhibited nuclear translocation of p65” and the “secreted IL-8 levels” value ([6]; 33 µM) was 2,970 pg/mL. For the same molecule, the “effect on IL-8 protein levels (in words)” value ([6]; highest concentration tested (100 µM)) was “depleted IL-8 protein levels to nearly undetectable levels”, the “IC50 against DU-145 relative to reported IC50 of cryptocaryone” value [7] was “approximately 15 fold” and the “enhancement in potency compared with racemic 11” value ([9]; 50 µM) was 2 fold.

With CC(=O)O/C(=C1\CO[C@]2(C)CCC(=O)C[C@H]12)c1ccccc1 (racemic) [Compound 12] the “secreted IL-8 levels” value ([6]; 100 µM) was 4,900 pg/mL, the “IC50 DU-145” value ([7]; 48-hr cytotoxicity assay, Alamar Blue, mean ± SD) was “no appreciable toxicity” and the “IC50 CCRF-CEM” value [10] was “no appreciable toxicity”. For the same molecule, the “IC50 RWPE-1” value [11] was “no appreciable toxicity”, the “IC50 Vero” value [12] was “no appreciable toxicity” and the “decrease in potency compared to 11” value ([9]; 100 µM) was ~ 4 fold. The “reduction of NF-κB activity” value ([9]; 100 µM, highest concentration tested) was 24%.

Reference: article PMC3409840 (ACS medicinal chemistry letters, 2012)
